# Source: PubChem BioAssay
# The sample as a whole holds a higher share of hits than the screen did.
# Biofilm kill mix = clotrimazole potentiators killing C. albicans biofilm, primary screen, 4-compound mixtures | C. albicans biofilm persisters + clotrimazole, fluorescence viability; primary screen in compound mixtures of four per well | inhibition, % at 7.6 µM | 0.02% of 120,000 active | AID 1242, 2008;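 active means inhibition above 30.3% in the primary screen of four-compound pools, then above 30% when the compound was retested; inconclusive means passed the primary limit but could not be retested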;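 further: compounds exposed to preformed 24 h biofilms for 48 h; 0% = untreated biofilm control and 100% = clotrimazole plus chlorhexidine kill blank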
#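 System: C. albicans CAF4-2 wild-type biofilms; Medium: RPMI/MOPS medium, pH 7.0; Reagent: Clotrimazole, 50 µg/mL; Times: biofilm formation 24 h, compound exposure 48 h, 37 °C; Detection: 2-h Alamar Blue fluorescence, 535/590 nm excitation/emission; Evaluation: percent inhibition of biofilm viability.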
# TRPML3 agonist = human TRPML3 channel agonists, primary screen, cell-based, HEK293 TRPML3-YFP, Fluo-8 calcium fluorescence, 3 µM; AID 1448, 2008; activation, % at 3 µM; 100% = the carbachol control signal; 0.29% of 220,000 active; Mucolipin-3 (Homo sapiens), Q8TDD5;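 active means activation above its plate's cutoff, the mean activation of the plate's test wells plus 3 SD, cut at about 12% in these data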;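 further: 0% = DMSO only wells and 100% = carbachol wells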
# Target sequence (Q8TDD5 whole entry, looked up): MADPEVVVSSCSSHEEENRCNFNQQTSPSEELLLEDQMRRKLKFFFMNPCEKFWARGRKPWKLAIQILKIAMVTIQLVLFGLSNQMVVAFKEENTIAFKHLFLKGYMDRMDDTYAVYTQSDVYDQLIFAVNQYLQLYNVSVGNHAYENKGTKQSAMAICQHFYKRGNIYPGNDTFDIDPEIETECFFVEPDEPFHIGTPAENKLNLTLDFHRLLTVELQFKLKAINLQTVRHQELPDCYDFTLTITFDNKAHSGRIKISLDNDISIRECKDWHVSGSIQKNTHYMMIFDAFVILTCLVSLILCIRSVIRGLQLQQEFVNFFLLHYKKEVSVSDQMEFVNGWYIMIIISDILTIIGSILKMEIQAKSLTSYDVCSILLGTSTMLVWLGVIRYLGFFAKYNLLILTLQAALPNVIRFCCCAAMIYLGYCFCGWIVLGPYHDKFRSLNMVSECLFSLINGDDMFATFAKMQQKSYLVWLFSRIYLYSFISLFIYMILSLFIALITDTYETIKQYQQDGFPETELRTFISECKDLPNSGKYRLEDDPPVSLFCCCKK
#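 Test system: TRPML3-YFP stable HEK293 cells. Doses: single point at 3 µM. Incubation: dye loading 1 h 37 °C then 30 min ambient, 125 s read. Signal: Fluo-8 calcium dye fluorescence, ex 470-495, em 515-575 nm. Measure: percent activation from peak-to-basal fluorescence ratio, scaled between DMSO and carbachol.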
# ROMK mod = ROMK potassium channel modulators, primary screen, cell-based, thallium flux, MLSMR library; B-score at 10 µM; Tet-inducible ROMK, thallium flux fluorescence; actives lie on both sides; AID 1918, 2009; 2% of 130,000 active;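 active means signal ratio slope over the read window, or its plate-corrected B-score, at least 3 SD from the plate mean, either direction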;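 further: B-score of the F/F0 ratio slope over 7 to 12 s after thallium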
# ABCG2 inh = ABCG2 efflux pump inhibitors, primary screen, multiplex with ABCB1, IgMXP3 cells, flow cytometry. inhibition, % at 6.6 µM. JC-1 efflux. 0.1% of 190,000 active. Broad substrate specificity ATP-binding cassette transporter ABCG2 (Homo sapiens), Q9UNQ0;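 active means inhibition above 80%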;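 further: 0% = DMSO and 100% = nicardipine control wells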
#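 Test system: IgMXP3 (ABCG2) plus far-red-tagged CCRF-Adr (ABCB1) cells / Amount: 3 million cells/mL in well / Reagent: JC-1 transporter substrate / Timing: 10 min compound exposure, 25 °C / Signal: flow cytometry, 530 nm JC-1 signal / Read-out: percent efflux inhibition, scaled nicardipine 100% to DMSO 0% / Benchmarks: nicardipine as high control, DMSO as low control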
# zfTRPN1 agonist = zebrafish TRPN1 channel agonists, primary screen, cell-based, HEK293, calcium fluorescence | HEK293 zebrafish TRPN1-YFP, Fluo-8 calcium fluorescence; 100% = response to 87 µM carbachol | activation, % at 3 µM | 0.18% of 220,000 active | AID 1424, 2008;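 active means activation above its plate's cutoff, the mean activation of test wells on that plate plus 3 SD, cut at about 19% in these data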;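 further: 0% = DMSO alone and 100% = 87 µM carbachol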
#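 System: zebrafish TRPN1-YFP in HEK293 cells / Dosing: 3 µM single point / Timing: dye loading 1 h at 37 °C, then 30 min room temperature / Signal: Fluo-8 calcium fluorescence, excitation 470-495 nm, emission 515-575 nm / Read-out basis: percent activation from peak over basal fluorescence ratio, control-normalized / Control set: high carbachol 87 µM, low DMSO alone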
# ABCB1 block = ABCB1 efflux pump inhibitors, primary screen, cell-based, multiplex, flow cytometry, ABCG2 counter-screen | ATP-dependent translocase ABCB1 (Homo sapiens), P08183 | CCRF-Adr cells, JC-1 efflux | inhibition, % at 6.6 µM | 0.067% of 190,000 active | AID 1326, 2008; in the data active means inhibition above about 40%;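 further: 0% = vehicle and 100% = reference inhibitor; higher value means more JC-1 retained so stronger ABCB1 efflux block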
# ROMK hit retest = ROMK channel modulator hit retest, confirmation, cell-based, thallium flux, duplicate, resupplied hits; shares compounds with ROMK mod; fluorescence ratio; hits give low values; normalized thallium flux (F/F0 slope) at 10 µM; 54% of 3,000 active; AID 1917, 2009;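 active means Flux at 10 µM at least 3 SD below or above vehicle control mean in one or both replicates; inconclusive means no clear call, values can overlap the other calls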
# The depositor's hits bear a star; ? = inconclusive; . = no result given.
SMILES,Biofilm kill mix,TRPML3 agonist,ROMK mod,ABCG2 inh,zfTRPN1 agonist,ABCB1 block,ROMK hit retest
Cc1ccc(/C=C/C(=O)CCC(=O)O)cc1,13.9,0.6,0.136,3.5,1.5,2.1,.
O=C(Cn1c(C(=O)NCC2CCCO2)cc2sccc21)c1ccccc1 (centres undefined),.,1.0,.,0.7,-0.4,0.8,.
CCOc1nc(-c2ccccc2Cl)nc2ccccc12,29.9,-0.2,.,.,-2.3,.,.
O=S(=O)(c1ccc(Cl)cc1)N1CCN(S(=O)(=O)N2CCCCCC2)CC1,0.4,1.0,-0.734,2.9,0.8,1.1,.
CCOc1ccc(N(C)S(=O)(=O)c2ccc(C)c(C(=O)OCC(=O)c3c[nH]c4ccccc34)c2)cc1,11.6,0.6,0.632,-1.1,0.8,-0.5,.
ClC1(Cl)CC1CSc1nc2ccccc2[nH]1 (centres undefined),9.4,-0.7,-4.25*,4.5,-1.3,0.0,0.0846
Cc1ccc(C(C(=O)NC2CCCC2)N(Cc2ccc3c(c2)OCO3)C(=O)c2snc(C(N)=O)c2N)cc1 (centres undefined),18.8,-1.2,.,.,-1.0,.,.
CCOc1ccc(NC(=S)Nc2cc(C)[nH]n2)cc1,12.3,0.1,1.44,12.8,-1.4,0.6,.
O=[N+]([O-])c1cc(S(=O)(=O)NC2=NCCCCC2)ccc1NCC1CCCCC1,19.1,0.5,-7.65*,22.7,1.3,3.3,0.0592*
C/C(=N\OCC(=O)NC(C)C)c1cccs1,-0.7,0.4,-0.0919,2.3,1.4,1.2,.
c1ccc(N2CCN(c3nnnn3-c3ccccc3)CC2)cc1,.,-0.4,-0.839,2.4,-0.7,0.4,.
CCNc1ccc(S(=O)(=O)N(C)C)cc1NCC(=O)Nc1ccccc1Cl,2.1,1.5,-0.371,4.1,2.5,0.3,.
O=C(NCc1n[nH]c(=S)n1-c1ccc(F)cc1)c1ccc(S(=O)(=O)N2CCCC2)cc1,.,1.2,1.27*,-1.0,-0.8,-0.6,0.0857
Cc1ccc(-c2nnc(Cc3ccc([N+](=O)[O-])cc3)o2)cc1,1.8,-1.2,-2.04,2.2,-3.9,0.4,.
Cc1ccc(C2NC(=O)CCC2[N+](=O)[O-])cc1 (centres undefined),-0.5,0.9,0.188,-0.2,0.3,0.2,.
CC(C)Nc1nnc(SC(C)C(=O)NCc2ccc3c(c2)OCO3)s1 (centres undefined),0.6,0.3,1.74*,0.1,0.1,-0.5,0.0771
Cc1ccc(C)c(Nc2ccc(C(=O)NCCc3ccccc3)cn2)c1,6.1,-0.2,2.7*,15.1,-0.7,0.9,0.0824
C=CCn1c(SCc2nc3ccccc3c(=O)[nH]2)nc2scc(C3CC3)c2c1=O,-4.8,0.0,.,.,-1.7,.,.
CCOc1cc(C)c(Cl)cc1S(=O)(=O)NCCOC,-1.2,0.6,1.38,0.0,0.9,0.0,.
CCOC(=O)C1=C(C)C(c2ccc(OC)cc2)NC(=O)N1 (centres undefined),14.4,0.3,-1.1,4.5,0.8,0.3,.
CC(C)n1cnc2c(N(C)c3ccccc3)nc(N(CCN(C)C)Cc3ccccc3)nc21,19.6,.,.,.,.,.,0.0524*
Cc1ccc(-c2nn3c(C)nnc3s2)cc1NCc1c(F)cccc1Cl,.,-1.1,.,11.2,-0.2,1.9,0.0754
CCC(=O)N(C)CCc1cc2c(c(OC)c1/C=N/NC(=O)c1ccncc1)OCO2,14.6,0.1,-2.01*,.,0.2,.,0.0718
CCC(NC(=O)N(Cc1ccccc1)Cc1ccc2c(c1)OCO2)(C(F)(F)F)C(F)(F)F,.,0.3,.,1.7,-0.9,1.0,0.077
CCCCCN1N=C(C)CC1=O,8.6,-0.5,2.68*,-1.5,0.5,-0.4,0.0794
SMILES,Biofilm kill mix,TRPML3 agonist,ROMK mod,ABCG2 inh,zfTRPN1 agonist,ABCB1 block,ROMK hit retest
COc1ccc(C(=O)Nc2cc(C(C)=O)c(/C=C/N(C)C)oc2=O)cc1,.,0.6,.,1.4,1.6,0.7,0.0368*
O=C(NC(=O)c1ccc(F)cc1F)Nc1ccc(Cl)cc1,23.2,1.4,0.0593,.,2.2,.,.
COC(=O)CNC(=O)C(C)NC(=O)CNC(=O)OCc1ccccc1 (centres undefined),.,-0.1,.,0.6,1.2,0.2,0.0769
Cc1ccc(C2=NN(C(=O)CCC(=O)O)C(c3cccs3)C2)cc1 (centres undefined),14.1,0.9,-0.0387,.,0.0,.,.
O=C(CCn1c(=O)oc2ccccc21)N1CCN(C(c2ccccc2)c2ccccc2)CC1,.,-1.0,-2.84*,8.0,-2.3,2.3,0.0589*
CN1CCN(C(=O)c2ccc(COc3ccc(C(C)(C)C)cc3)o2)CC1,.,0.2,.,1.6,-0.6,0.6,.
CNC(=S)N1CCN(C(=O)C2CCCO2)CC1 (centres undefined),3.8,1.4,1.28,-0.1,1.4,-0.2,.
CC(C)(C)OC(=O)C(Cc1ccc(OC(C)(C)C)cc1)NC(=O)CNC(=O)OCc1ccccc1 (centres undefined),18.8,-1.2,-2.15*,-6.2,-1.4,0.3,0.0583*
COCCN(CCOC)C(=O)COC(=O)c1ccc(Cl)c(S(=O)(=O)N(C)c2ccccc2)c1,17.3,0.5,0.223,2.2,0.5,1.2,.
S=C1NC[C@H](Cc2cccc3ccccc23)N1CC1CCCCC1,18.7,.,.,.,.,.,.
CC(C(=O)Nc1ccc2c(c1)OCO2)c1ccc([N+](=O)[O-])cc1 (centres undefined),19.1,5.2,-1.16,6.8,8.5,-0.1,.
N#C/C(=C\c1ccccc1)C(=O)N(c1ccccn1)C1CCCCC1,13.8,0.8,.,14.7,-0.1,2.0,0.0452*
Cc1cc(/C=C\c2nc(O)c([N+](=O)[O-])c(=O)[nH]2)c(C)n1-c1ccccc1,8.1,0.4,-0.0987,2.6,-0.5,0.9,.
CCC(C)/C(C)=N/NC(=O)CNS(=O)(=O)c1ccc([N+](=O)[O-])cc1 (centres undefined),21.4,0.7,0.968,1.8,1.2,0.5,.
Cc1c(CCOC(=O)CC23CC4CC(CC(C4)C2)C3)sc[n+]1CC(=O)c1ccc(Br)cc1,.,0.2,-5.97*,0.5,-1.2,0.1,0.0447*
NCCCNc1ccc([N+](=O)[O-])cc1C(F)(F)F,25.3,1.1,-8.31*,1.6,1.5,0.3,0.0657*
O=C(O)c1cccc(CN2C(=O)S/C(=C/c3cccc([N+](=O)[O-])c3)C2=O)c1,13.8,0.3,-12.2*,.,1.2,.,0.0305*
COc1ccc(S(=O)(=O)N(CCc2ccccc2)CC(=O)O)cc1C,.,0.4,0.781,0.8,-1.0,0.2,.
